Assay results taken from ChEMBL document CHEMBL1151163, “New chromanone acids with antibacterial activity from Calophyllum brasiliense” (J Nat Prod, 2004).
Values after ≈ are worked out from the molar mass of the structure shown.

Assays:
Jurkat = assay: Cytotoxicity against human Jurkat T cells; assay type: functional, cell-based
Procedure, shortened: (§1)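 Cytotoxicity followed previously published protocols. KB cells (HeLa-derived, ATCC CCL 17) used podophyllotoxin as the positive control. Jurkat T helper cells (ATCC TIB 152) used helenalin. Myosarcoma cells used aculeatin A.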

[1] = Cytotoxicity against Myosarcoma cells; assay type: functional, cell-based; procedure, shortened: as §1
[2] = test system: Staphylococcus epidermidis; assay: Antimicrobial activity against Staphylococcus epidermidis ATCC 12228 by doubling dilution method; assay type: functional
Procedure, shortened: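 Twofold serial (doubling) dilution susceptibility test following a previously published protocol, with chloramphenicol as the positive control.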

KB = assay: Cytotoxicity against human KB cells; assay type: functional, cell-based; procedure, shortened: as §1

MIC [2] | SMILES | IC50 (Jurkat) | IC50 [1] | IC50 (KB)
 | C=C1C(=O)O[C@@H]2C[C@@H](C)[C@@H]3C=CC(=O)[C@@]3(C)[C@@H](O)[C@H]12 [HELENALIN] | 0.03 µg/mL (≈ 0.114 µM) |  | 
 | CCCCCCCCCCCCC[C@@H]1C[C@@H](O)C[C@]2(CCC3(C=CC(=O)C=C3)O2)O1 [ACULEATIN A] |  | 0.3 µg/mL (≈ 0.717 µM) | 
16 µg/mL (≈ 28.5 µM) | C=C(C)[C@@H]1C[C@@H](CC2(CC=C(C)C)C(=O)C3=C(O)[C@@H](C)[C@H](C)OC3=C(C(CC(=O)O)c3ccccc3)C2=O)C1(C)C (relative stereo) [ISOBRASILIENSOPHYLLIC ACID A] | > 20 µg/mL | > 20 µg/mL | > 20 µg/mL
16 µg/mL (≈ 28.5 µM) | C=C(C)[C@@H]1C[C@@H](CC2(CC=C(C)C)C(=O)C(C(CC(=O)O)c3ccccc3)=C3O[C@H](C)[C@@H](C)C(=O)C3=C2O)C1(C)C (relative stereo) [BRASILIENSOPHYLLIC ACID B] | > 20 µg/mL | > 20 µg/mL | > 20 µg/mL
4 µg/mL (≈ 12.4 µM) | O=C(N[C@H](CO)[C@H](O)c1ccc([N+](=O)[O-])cc1)C(Cl)Cl [CHLORAMPHENICOL] |  |  | 
16 µg/mL (≈ 28.5 µM) | C=C(C)[C@@H]1C[C@@H](CC2(CC=C(C)C)C(=O)C(C(CC(=O)O)c3ccccc3)=C3O[C@@H](C)[C@@H](C)C(=O)C3=C2O)C1(C)C (relative stereo) [ISOBRASILIENSOPHYLLIC ACID B] | > 20 µg/mL | > 20 µg/mL | > 20 µg/mL
 | COc1cc([C@@H]2c3cc4c(cc3[C@H](O)[C@H]3COC(=O)[C@H]23)OCO4)cc(OC)c1OC [PODOFILOX] |  |  | 0.005 µg/mL (≈ 0.0121 µM)
16 µg/mL (≈ 28.5 µM) | C=C(C)[C@@H]1C[C@@H](CC2(CC=C(C)C)C(=O)C3=C(O)[C@@H](C)[C@@H](C)OC3=C(C(CC(=O)O)c3ccccc3)C2=O)C1(C)C (relative stereo) [BRASILIENSOPHYLLIC ACID A] | > 20 µg/mL | > 20 µg/mL | > 20 µg/mL
